Structures are written as SMILES.

The nature of the first assay: Inhibition of Saccharomyces cerevisiae alpha-glucosidase using p-nitrophenyl-alpha-D-glucopyranoside as substrate preincubated with enzyme for 5 mins followed by substrate addition and measured after 30 mins by microplate reader analysis.
Settings: not given; call rule not given here
In short, it runs like this:
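Yeast enzyme solution 2.5 U mL-1 and p-NPG made up in 0.07 M phosphate buffer, pH 6.8. Enzyme, buffer and test compound preincubated 5 min at 37 °C, then 10 mM p-NPG stock added and incubated 30 min at 37 °C. Reaction stopped with 0.2 M Na2CO3, p-nitrophenol read at 405 nm. Percent inhibition taken against buffer-only control; IC50 from dose-response curves of compounds giving ≥50% inhibition.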
Consider `N#C/C(=C\c1ccc(OCc2ccccc2)cc1)C(=O)c1c[nH]c2ccccc12`, for which the IC50 (as a rule, the midpoint of a concentration-inhibition curve) is reported as “Not Active”.
For `N#C/C(=C\c1ccco1)C(=O)c1c[nH]c2ccccc12`, the half-maximal inhibitory concentration (IC50) entry is “Not Active”.
For `N#C/C(=C\c1c(Cl)cccc1Cl)C(=O)c1c[nH]c2ccccc12`, the IC50 entry is “Not Active”.
Regarding `N#C/C(=C\c1ccc2ccccc2c1)C(=O)c1c[nH]c2ccccc12`, the IC50 result is “Not Active”.
In the case of `N#C/C(=C\c1cc(Cl)cc(Cl)c1O)C(=O)c1c[nH]c2ccccc12`, the concentration for half-maximal inhibition (IC50) result is given as “Not Active”.
Same read-out and setting: the result for `N#C/C(=C\c1cccc([N+](=O)[O-])c1)C(=O)c1c[nH]c2ccccc12` reads “Not Active”; that for `N#C/C(=C\c1ccncc1)C(=O)c1c[nH]c2ccccc12`, “Not Active”; that for `Cc1ccccc1/C=C(\C#N)C(=O)c1c[nH]c2ccccc12`, “Not Active”.
Turning to `N#C/C(=C\c1ccc(-c2ccccc2)cc1)C(=O)c1c[nH]c2ccccc12`, the IC50 entry is given as “Not Active”.
As for `N#C/C(=C\c1cccnc1)C(=O)c1c[nH]c2ccccc12`, the IC50 result is on record as “Not Active”.
`CN(C)c1ccc(/C=C(\C#N)C(=O)c2c[nH]c3ccccc23)cc1`: the IC50 result is “Not Active”.
In the case of `COc1ccc(/C=C(\C#N)C(=O)c2c[nH]c3ccccc23)c(F)c1`, the half-inhibitory concentration (IC50) result is “Not Active”.
`N#C/C(=C\c1ccc(Cl)cc1)C(=O)c1c[nH]c2ccccc12`: the IC50 result is listed as “Not Active”.
As for `N#C/C(=C\c1cccc(OCc2ccccc2)c1)C(=O)c1c[nH]c2ccccc12`, the IC50 entry was “Not Active”.

The assay is the same for the next values; noted with them: read-out: IC50.
With `N#C/C(=C\c1cccc2ccccc12)C(=O)c1c[nH]c2ccccc12`, the IC50 was 600 nM.
For the compound `N#C/C(=C\c1ccc([N+](=O)[O-])cc1)C(=O)c1c[nH]c2ccccc12`, the IC50 was determined as 880 nM.
For `N#C/C(=C\c1ccccc1OCc1ccccc1)C(=O)c1c[nH]c2ccccc12`, the IC50 is 1190 nM.
`N#C/C(=C\c1ccc2ccc3cccc4ccc1c2c34)C(=O)c1c[nH]c2ccccc12`: the IC50 was determined as 1360 nM.
For the compound `COc1cccc(/C=C(\C#N)C(=O)c2c[nH]c3ccccc23)c1Cl`, the concentration for half-maximal inhibition (IC50) is 950 nM.
For `COc1ccc(/C=C(\C#N)C(=O)c2c[nH]c3ccccc23)cc1OCc1ccccc1`, the IC50 came out at 1020 nM.
The same measure, in the same setting: the result for `COc1cc(/C=C(\C#N)C(=O)c2c[nH]c3ccccc23)cc(OC)c1Br` reads 530 nM.
`C[C@H]1O[C@H](O[C@H]2[C@H](O)[C@@H](O)[C@@H](O[C@H]3[C@H](O)[C@@H](O)C(O)O[C@@H]3CO)O[C@@H]2CO)[C@H](O)[C@@H](O)[C@@H]1N[C@H]1C=C(CO)[C@@H](O)[C@H](O)[C@H]1O` (some centres not stated) [ACARBOSE]: the IC50 stood at 2910 nM.

Values taken from ChEMBL document CHEMBL4665864, “Indole acrylonitriles as potential anti-hyperglycemic agents: Synthesis, α-glucosidase inhibitory activity and molecular docking studies” (Bioorg Med Chem, 2020).
